Measurements published in ChEMBL document CHEMBL3822384, “2-(3-Methoxyphenyl)quinazoline Derivatives: A New Class of Direct Constitutive Androstane Receptor (CAR) Agonists” (J Med Chem, 2016).

What was measured:
Format in all cases: cell-based
AHR = biological target: T1, AHR (Homo sapiens, UniProt P35869); test: (§1) Agonist activity at AHR expressed in human HepG2 cells after 24 hrs by pXRE-luciferase reporter gene assay; details: human, HepG2 cells expressing AHR; read-out: Imax
T1 sequence (P35869 whole entry): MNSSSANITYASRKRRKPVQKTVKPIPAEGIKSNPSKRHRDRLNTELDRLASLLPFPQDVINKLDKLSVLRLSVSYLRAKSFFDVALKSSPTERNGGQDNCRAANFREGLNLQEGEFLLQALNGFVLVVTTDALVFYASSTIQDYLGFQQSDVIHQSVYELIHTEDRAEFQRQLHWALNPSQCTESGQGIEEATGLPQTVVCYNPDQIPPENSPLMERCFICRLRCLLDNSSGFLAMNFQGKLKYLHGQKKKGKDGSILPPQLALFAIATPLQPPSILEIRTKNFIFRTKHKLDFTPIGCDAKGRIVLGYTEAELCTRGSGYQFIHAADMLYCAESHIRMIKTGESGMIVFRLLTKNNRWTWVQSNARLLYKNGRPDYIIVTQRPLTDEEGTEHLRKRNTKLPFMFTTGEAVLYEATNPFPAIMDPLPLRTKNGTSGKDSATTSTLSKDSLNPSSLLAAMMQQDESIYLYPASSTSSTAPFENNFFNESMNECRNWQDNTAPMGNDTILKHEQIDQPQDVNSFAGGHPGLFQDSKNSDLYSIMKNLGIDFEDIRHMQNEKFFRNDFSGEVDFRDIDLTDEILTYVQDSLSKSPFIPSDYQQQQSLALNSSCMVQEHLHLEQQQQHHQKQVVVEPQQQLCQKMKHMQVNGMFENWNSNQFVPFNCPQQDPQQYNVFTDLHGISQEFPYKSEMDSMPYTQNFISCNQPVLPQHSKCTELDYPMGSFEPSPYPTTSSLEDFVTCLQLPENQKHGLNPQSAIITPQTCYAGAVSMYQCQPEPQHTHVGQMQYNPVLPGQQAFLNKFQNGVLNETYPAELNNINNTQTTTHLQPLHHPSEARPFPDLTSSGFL

[1] = biological target: T2, Nuclear receptor subfamily 1 group I member 3 (Homo sapiens, UniProt Q14994); test: Agonist activity at CAR expressed in human HepG2 cells at 1 to 20 uM after 48 hrs by p(ER6)3-luciferase reporter gene assay; details: hepg2, 48 h
T2 sequence (Q14994 whole entry): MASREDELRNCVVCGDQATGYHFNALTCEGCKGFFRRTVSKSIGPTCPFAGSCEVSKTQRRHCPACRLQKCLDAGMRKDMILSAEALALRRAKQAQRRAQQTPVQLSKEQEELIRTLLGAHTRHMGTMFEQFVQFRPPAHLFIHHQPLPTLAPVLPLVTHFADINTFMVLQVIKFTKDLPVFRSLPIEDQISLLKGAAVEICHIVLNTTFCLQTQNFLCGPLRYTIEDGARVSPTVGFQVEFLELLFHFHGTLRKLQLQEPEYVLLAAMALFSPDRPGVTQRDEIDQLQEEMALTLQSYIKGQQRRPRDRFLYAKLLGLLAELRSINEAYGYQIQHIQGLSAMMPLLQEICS
Method in brief: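 HepG2 cells transiently co-transfected with p(ER6)3-luc reporter, wild-type CAR expression vector and pRL-TK normalization plasmid; after 24 h stabilization, treated with compounds or vehicle (DMSO 0.1%, v/v) for 48 h. Firefly and Renilla luciferase read; fold change versus vehicle (set to 1), means ± SD of triplicates from a representative experiment.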

HepG2 = test: Cytotoxicity against human HepG2 cells assessed as cell viability after 24 hrs by MTS assay; details: hepg2, 24 h
[2] = biological target: T2, Nuclear receptor subfamily 1 group I member 3; test: Agonist activity at human CAR expressed in human HepG2 cells assessed as upregulation of CYP2B6 mRNA expression at 1 uM after 24 hrs by qRT-PCR method; details: hepg2, 24 h
[3] = biological target: T3, Aryl hydrocarbon receptor (Homo sapiens, UniProt P35869); test: as §1
T3 sequence (P35869 whole entry): T1 sequence (P35869 whole entry)

| Activity [1] | Activity [2] | Compound | Emax at 24 h (AHR) | Activity (HepG2) | EC50 [3] |
| --- | --- | --- | --- | --- | --- |
| – | – | Clc1cc2c(cc1Cl)Oc1cc(Cl)c(Cl)cc1O2 [2,3,7,8-TETRACHLORODIBENZO-P-DIOXIN] | 59% | – | – |
| Active | – | COc1cccc(-c2nc(O)c3ccccc3n2)c1 | – | – | – |
| Active | Active | Clc1ccc(-c2nc3sccn3c2/C=N/OCc2ccc(Cl)c(Cl)c2)cc1 | – | Non-toxic | – |
| – | – | Cc1ccc2cc3c(ccc4ccccc43)c3c2c1CC3 [3-METHYLCHOLANTHRENE] | 119% | – | 490 nM |
